The source made the active and inactive calls. The rule behind the calls is not given here.

For one test, the target named is D(2) dopamine receptor (Homo sapiens, UniProt P14416). The test can be described thus: Displacement of [3H]spiroperidol from human cloned dopamine D2L receptor expressed in rat C6 cells. It is filed as cell-based. (Displacement assays read how much labelled ligand stays bound in the presence of the test substance.)
For test [1], the target named is T1, 5-hydroxytryptamine receptor 1A (Homo sapiens, UniProt P08908).
T1 sequence (P08908 whole entry): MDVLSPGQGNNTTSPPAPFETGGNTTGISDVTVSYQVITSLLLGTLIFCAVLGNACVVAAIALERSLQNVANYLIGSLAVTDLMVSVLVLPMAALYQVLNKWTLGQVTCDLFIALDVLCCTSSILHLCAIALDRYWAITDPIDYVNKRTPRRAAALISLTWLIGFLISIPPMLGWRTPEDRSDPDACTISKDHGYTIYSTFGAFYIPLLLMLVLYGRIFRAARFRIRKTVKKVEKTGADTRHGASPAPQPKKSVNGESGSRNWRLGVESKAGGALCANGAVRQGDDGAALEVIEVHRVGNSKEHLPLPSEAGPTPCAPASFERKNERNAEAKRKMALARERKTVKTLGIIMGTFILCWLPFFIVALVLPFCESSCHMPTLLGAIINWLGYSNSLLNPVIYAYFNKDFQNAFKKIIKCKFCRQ
The test can be described thus: Displacement of [3H]8-OH-DPAT from human cloned 5HT1A receptor expressed in HEK293 cells. Format: cell-based. Summed up: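 Membranes (40 µg) from HEK-293 cells stably expressing human 5-HT1A, with 1.0 nM [3H]-8-OH-DPAT and compound (0.1 nM-10 µM). Incubated 120 min at 37 °C in 50 mM Tris-HCl pH 7.4, 5 mM MgSO4, then filtered. Nonspecific binding with 10 µM 5-HT. Ki by nonlinear fit and Cheng-Prusoff; three experiments in triplicate.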

Test [2] concerns the target 5-hydroxytryptamine receptor 7 (Rattus norvegicus, UniProt P32305). Briefly: Displacement of [3H]LSD from rat cloned 5HT7 receptor expressed in HEK293 cells. Format: cell-based. In short, it runs like this:
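Rat recombinant 5-HT7 membranes (30 µg) from HEK-293 cells, with 2.5 nM [3H]-LSD and 6-9 compound concentrations. Incubated 60 min at 37 °C in 50 mM Tris, 10 mM MgCl2, 0.5 mM EDTA, pH 7.4, then filtered. Nonspecific binding with 10 µM 5-CT. Ki via Cheng-Prusoff; three experiments in triplicate.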

The target of test [3] is 5-hydroxytryptamine receptor 7 (Cavia porcellus) (UniProt P50407). The test can be described thus: Agonist activity at 5HT7 receptor assessed as relaxation of substance P-induced Dunkin-Hartley guinea pig ileum contraction relative to 5-carboxamidotryptamine. Format: functional, tissue-based. Also on record: scale not given: the % may be the effect or the level left. In short, it runs like this:
(§1)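 Male Dunkin-Hartley guinea pigs (300-350 g); 3 cm proximal ileum segments were held under 1.0 g tension in Krebs-Henseleit at 37 °C, gassed with 95% O2/5% CO2. The bath contained 1 µM atropine, ketanserin and pyrilamine. Compound (0.001-10 µM) or the 5-CT reference was added 5 min before 100 nM substance P, giving noncumulative curves. Read-out was % reduction of contraction height; EC50 by nonlinear fitting.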

Test [4] shares this target. The test can be described thus: Agonist activity at 5HT7 receptor assessed as relaxation of substance P-induced Dunkin-Hartley guinea pig ileum contraction at 1 mM. Format: functional, tissue-based. Summed up:
(§2)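 Guinea pig ileum was contracted by 100 nM substance P in Krebs-Henseleit with atropine, ketanserin and pyrilamine (1 µM each). Agonist tests were repeated after 5-HT7 desensitization: 60 min equilibration with 3 µM 5-CT, bath changed every 15 min. Relaxation was scored at single test concentrations as % reduction in contraction height.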

Test [5] shares this target. The test can be described thus: Agonist activity at 5HT7 receptor assessed as relaxation of substance P-induced Dunkin-Hartley guinea pig ileum contraction at 2 mM. It is filed as functional, tissue-based. Summed up:
as §2

Test [6] has as its target 5-hydroxytryptamine receptor 7 (Cavia porcellus, UniProt P50407). Briefly: Agonist activity at 5HT7 receptor assessed as relaxation of substance P-induced Dunkin-Hartley guinea pig ileum contraction. It is filed as functional, tissue-based. Summed up: as §1
Test [7] addresses 5-hydroxytryptamine receptor 7 (Rattus norvegicus) (UniProt P32305). The test can be described thus: Displacement of [3H]LSD from rat cloned 5HT7 receptor expressed in HEK293 cells at […]. Format: cell-based.
Test [8] deals with 5-hydroxytryptamine receptor 7 (Cavia porcellus) (UniProt P50407). The test can be described thus: Agonist activity at 5HT7 receptor assessed as relaxation of substance P-induced Dunkin-Hartley guinea pig ileum contraction at 3 mM. Format: functional, tissue-based. In short, it runs like this: as §2
Sequence of 5-hydroxytryptamine receptor 7 (Cavia porcellus) (P50407 whole entry): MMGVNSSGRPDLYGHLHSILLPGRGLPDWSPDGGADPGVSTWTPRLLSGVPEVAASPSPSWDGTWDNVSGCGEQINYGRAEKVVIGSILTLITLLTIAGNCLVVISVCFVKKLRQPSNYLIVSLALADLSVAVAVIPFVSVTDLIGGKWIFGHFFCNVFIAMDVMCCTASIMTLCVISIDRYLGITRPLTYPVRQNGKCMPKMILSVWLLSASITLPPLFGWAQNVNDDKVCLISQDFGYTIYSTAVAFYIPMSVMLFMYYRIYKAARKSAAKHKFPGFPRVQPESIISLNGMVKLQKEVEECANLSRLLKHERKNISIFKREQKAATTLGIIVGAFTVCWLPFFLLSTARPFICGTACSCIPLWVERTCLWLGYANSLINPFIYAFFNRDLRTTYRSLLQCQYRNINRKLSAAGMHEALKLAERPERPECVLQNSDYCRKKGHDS

Sequence of 5-hydroxytryptamine receptor 7 (Rattus norvegicus, UniProt P32305) (P32305 whole entry): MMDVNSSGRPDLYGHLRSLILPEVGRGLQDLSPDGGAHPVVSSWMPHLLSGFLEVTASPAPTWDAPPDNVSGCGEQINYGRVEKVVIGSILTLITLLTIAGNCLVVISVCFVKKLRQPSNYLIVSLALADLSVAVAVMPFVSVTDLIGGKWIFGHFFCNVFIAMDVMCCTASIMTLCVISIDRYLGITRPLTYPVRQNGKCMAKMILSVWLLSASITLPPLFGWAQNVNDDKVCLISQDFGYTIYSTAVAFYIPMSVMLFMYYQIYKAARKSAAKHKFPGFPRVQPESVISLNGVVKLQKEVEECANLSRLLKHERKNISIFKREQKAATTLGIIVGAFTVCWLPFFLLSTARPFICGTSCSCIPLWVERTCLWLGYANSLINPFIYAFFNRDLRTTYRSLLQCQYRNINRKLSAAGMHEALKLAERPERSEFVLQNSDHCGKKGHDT
Sequence of D(2) dopamine receptor (P14416 whole entry): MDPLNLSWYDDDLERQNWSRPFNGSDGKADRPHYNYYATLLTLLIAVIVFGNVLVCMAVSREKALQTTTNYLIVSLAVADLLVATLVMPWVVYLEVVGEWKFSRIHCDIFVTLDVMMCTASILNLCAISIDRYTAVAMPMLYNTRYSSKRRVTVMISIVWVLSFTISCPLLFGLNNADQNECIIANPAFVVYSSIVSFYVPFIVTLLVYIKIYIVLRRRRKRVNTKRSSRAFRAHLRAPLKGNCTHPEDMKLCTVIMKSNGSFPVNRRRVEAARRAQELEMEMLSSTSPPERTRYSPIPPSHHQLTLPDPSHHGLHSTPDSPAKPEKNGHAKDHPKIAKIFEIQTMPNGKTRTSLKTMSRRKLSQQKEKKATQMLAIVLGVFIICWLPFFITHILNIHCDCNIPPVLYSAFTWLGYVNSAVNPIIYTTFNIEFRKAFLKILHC
Sequence of 5-hydroxytryptamine receptor 7 (Cavia porcellus, UniProt P50407) (P50407 whole entry): as the sequence (P50407 whole entry) above
Sequence of 5-hydroxytryptamine receptor 7 (Rattus norvegicus) (P32305 whole entry): as the sequence (P32305 whole entry) above

As a reminder, the Ki is a dissociation constant, usually derived from enzyme kinetics or from competition with a known ligand. As to `CC(C)c1ccccc1N1CCN(CCCCCC(=O)N2CCc3ccccc3C2)CC1`, the inhibition constant Ki on D(2) dopamine receptor was found to be 1.3 nM; in test [1], 3.7 nM; in test [2], 6 nM.

Regarding `CSc1ccccc1N1CCN(CCCCCC(=O)NCc2ccccc2)CC1`, the Ki is 33 nM on D(2) dopamine receptor, 12 nM in [1] and 22 nM in [2].

As for `CSc1ccccc1N1CCN(CCCCCC(=O)NCc2ccc(OS(C)(=O)=O)cc2)CC1`, the Ki at D(2) dopamine receptor was 30 nM; in [1], 10.3 nM; in test [2], 148 nM.

Regarding `NCCc1c[nH]c2ccc(C(N)=O)cc12`, the Activity in [3] stood at 100%.

For `CSc1ccccc1N1CCN(CCCCCC(=O)N2CCc3ccccc3C2)CC1`, the Ki on D(2) dopamine receptor came out at 40 nM; in test [1], 2.04 nM; in test [2], 32.9 nM.

Regarding `COc1ccccc1N1CCN(CCCCCC(=O)NCc2ccc(C#N)cc2)CC1`, the figures for the Ki (on D(2) dopamine receptor; in test [1]; in test [2]) were 311 nM, 43 nM and 296 nM, respectively.

Regarding `COc1ccccc1N1CCN(CCCCCC(=O)N2Cc3ccccc3C2)CC1`, the inhibition constant (Ki) was 730 nM on D(2) dopamine receptor, 3.2 nM in test [1] and 179 nM in test [2].

Turning to `CC(C)c1ccccc1N1CCN(CCCCCC(=O)NCc2ccncc2)CC1`, the Ki at D(2) dopamine receptor turned out to be 21 nM; in [1] it was 325 nM; in test [2], 5.1 nM.

As for `CC(C)c1ccccc1N1CCN(CCCCCC(=O)NCc2ccccc2)CC1`, the inhibition constant (Ki) was 9.2 nM on D(2) dopamine receptor, 139 nM in test [1] and 215 nM in test [2].

The term EC50 denotes the concentration needed to bring the measured effect to its halfway point. With `O=C(CCCCCN1CCN(c2ccccc2-c2ccccc2)CC1)NCc1ccccc1`, the result in [4] was inactive. Also, the Ki at D(2) dopamine receptor is 503 nM; in test [1], 161 nM. Moreover, the outcome in test [5] and in test [8] was Active. Further, the 50% effective concentration (EC50) in [6] turned out to be 4500 nM. For the same compound, in test [7], the Activity is 62%.

On to `COc1ccccc1N1CCN(CCCCCC(=O)N2CCc3ccccc3C2)CC1`, for which the Ki at D(2) dopamine receptor turned out to be 22 nM; in test [1] it was 40 nM; in test [2] it was 31 nM.

For the compound `COc1ccccc1N1CCN(CCCCCC(=O)NCc2ccncc2)CC1`, the inhibitory constant (Ki) on D(2) dopamine receptor is 501 nM; in test [1], 19 nM; in test [2], 389 nM.

For the compound `CS(=O)(=O)Oc1ccc(CNC(=O)CCCCCN2CCN(c3ccccc3-c3ccccc3)CC2)cc1`, the Ki at D(2) dopamine receptor worked out at 723 nM; in test [1], 106 nM; in test [2], 5.7 nM.

With `COc1ccccc1N1CCN(CCCCCC(=O)NCc2ccccc2)CC1`, the Ki at D(2) dopamine receptor amounted to 226 nM; in test [1], 13 nM; in test [2], 224 nM.

The values above are taken from ChEMBL document CHEMBL1140136, “Structural modifications of N-(1,2,3,4-tetrahydronaphthalen-1-yl)-4-aryl-1-piperazinehexanamides: influence on lipophilicity and 5-HT7 receptor activity. Part III” (J Med Chem, 2008).
